Rows were chosen to be rich in hits. Some 1.3% of all compounds tested hit in one or more screens of this group.
Rev-RRE block = disrupts HIV-1 Rev binding to RRE RNA | Rev peptide-RRE RNA binding, FRET | inhibition, % at 8 µM | 0.79% of 97,000 active;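 active means inhibition above the screen-wide mean plus 3 SD, cut at about 35% in these data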;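 further: 0% = median DMSO wells and 100% = median Neomycin B control wells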
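Test system: Cy5-tagged RRE RNA duplex with fluorescein-tagged Rev peptide | Read-out: % inhibition of FRET ratio versus controls | Probe or stimulus: Labelled Rev peptide | Incubation: 5 min RNA-compound premix plus 15 min binding step, 25 °C | Technique: FRET fluorescence readout | Benchmarks: DMSO low control, neomycin B high control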
LYP act = increases human PTPN22 phosphatase activity; Q9Y2R2; recombinant LYP, DiFMUP fluorescence; 0 = plate median, 100 = signal doubled; activation, % at 2 µM; 0.11% of 96,000 active; AID 697;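 active means activation at 2 µM above a set limit, the mean plus 5 SD, cut at about 37% in these data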
EphB4 antag = antagonists of human EphB4-ephrin-B2 interaction | P54760 | EphB4 LBD / TNYL-RAW-Alexa532 peptide, fluorescence polarization | inhibition, % at 7 µM | 0.15% of 97,000 active | AID 720;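 active means inhibition above the screen-wide mean inhibition plus 3 SD, cut at about 15% in these data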;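 further: 0% = DMSO wells and 100% = excess unlabeled TNYL-RAW peptide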
Target sequence (P54760 whole entry, looked up, the tested form may be a part): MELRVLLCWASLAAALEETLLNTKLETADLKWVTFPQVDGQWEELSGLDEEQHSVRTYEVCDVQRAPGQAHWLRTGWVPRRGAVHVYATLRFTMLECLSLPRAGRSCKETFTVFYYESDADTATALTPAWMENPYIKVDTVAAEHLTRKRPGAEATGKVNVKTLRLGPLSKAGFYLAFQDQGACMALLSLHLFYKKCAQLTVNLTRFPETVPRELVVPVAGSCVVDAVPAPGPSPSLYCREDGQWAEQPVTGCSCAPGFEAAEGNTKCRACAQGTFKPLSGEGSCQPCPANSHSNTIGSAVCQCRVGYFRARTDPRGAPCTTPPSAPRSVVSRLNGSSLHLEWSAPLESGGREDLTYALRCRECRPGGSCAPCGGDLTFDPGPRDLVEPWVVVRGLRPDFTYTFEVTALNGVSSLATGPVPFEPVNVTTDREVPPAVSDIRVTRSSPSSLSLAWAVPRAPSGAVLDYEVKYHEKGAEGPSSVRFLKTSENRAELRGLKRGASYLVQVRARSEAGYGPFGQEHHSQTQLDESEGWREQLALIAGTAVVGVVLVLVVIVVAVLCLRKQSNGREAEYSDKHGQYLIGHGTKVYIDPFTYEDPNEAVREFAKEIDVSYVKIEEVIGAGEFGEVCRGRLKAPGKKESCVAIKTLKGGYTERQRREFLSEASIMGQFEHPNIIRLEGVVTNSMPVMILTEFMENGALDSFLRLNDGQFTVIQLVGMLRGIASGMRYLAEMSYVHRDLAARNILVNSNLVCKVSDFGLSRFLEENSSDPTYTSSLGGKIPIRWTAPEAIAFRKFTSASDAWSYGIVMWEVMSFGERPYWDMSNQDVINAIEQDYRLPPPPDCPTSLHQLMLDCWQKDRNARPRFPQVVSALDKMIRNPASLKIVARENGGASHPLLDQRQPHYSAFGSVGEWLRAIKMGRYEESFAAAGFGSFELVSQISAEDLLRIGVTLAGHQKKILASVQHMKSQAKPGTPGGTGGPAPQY
PTPN22 inh 2 = LYP (human) phosphatase inhibition | recombinant LYP catalytic domain, DiFMUP fluorescence | inhibition, % at 2 µM | 0.21% of 96,000 active;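 active means inhibition at 2 µM at or above a set limit, the screen mean plus 3 SD, cut at about 24% in these data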;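 further: 0% = DMSO with enzyme and 100% = enzyme fully blocked by orthovanadate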
PTPN22 act conf = confirmation of human LYP phosphatase activators. shares compounds with LYP act. Recombinant LYP, DIFMUP fluorescence, activation; zero set by plate's median compound well. activation, % at 2 µM. 100 tested, under 10 active. AID 1031; call rule not given here
Starred values were filed as active, the others as inactive.

`NC(=O)c1nc(N2CCOCC2)nc(N2CCOCC2)n1` gave Rev-RRE block -1.0, LYP act 40.6*, EphB4 antag -4.0, PTPN22 inh 2 -42.5 and PTPN22 act conf 5.5.
`COc1ccc(C(=O)NCCCN2CCOCC2)cc1OC` gave Rev-RRE block 3.3, LYP act 44.5*, EphB4 antag 7.0, PTPN22 inh 2 -40.9 and PTPN22 act conf 6.3.
For CC(C)(C)NS(=O)(=O)c1cccc(S(=O)(=O)c2cccc(S(=O)(=O)NC(C)(C)C)c2)c1 the results were Rev-RRE block 9.7, LYP act -1.2, EphB4 antag -1.2 and PTPN22 inh 2 -1.5.
`Cc1oc(CC(C)C)c(CN)c1C(=O)O` gave Rev-RRE block 7.0, LYP act -12.8, EphB4 antag 8.5 and PTPN22 inh 2 12.4.
Screening C=CCn1c(SCc2nc3ccccc3[nH]2)nnc1-c1cccc(OC)c1 returned Rev-RRE block -0.4, LYP act -8.7, EphB4 antag 4.3 and PTPN22 inh 2 11.7.
`CCOc1cc(S(=O)(=O)NCc2ccccn2)ccc1Cl` gave Rev-RRE block -1.1, LYP act 37.4*, EphB4 antag -4.9, PTPN22 inh 2 -39.1 and PTPN22 act conf -6.3.
CC(C)NC(=O)c1sc2nc3c(c(-c4cccs4)c2c1N)CN(C)CC3 was read as Rev-RRE block 14.7, LYP act -7.2, EphB4 antag -3.3 and PTPN22 inh 2 6.9.
Screening O=C(c1cc(-c2ccccn2)nc2c(Cl)cccc12)N1CCN(C(=O)C2CCCO2)CC1 (centres undefined) returned Rev-RRE block 3.7, LYP act 44.6*, EphB4 antag -7.5, PTPN22 inh 2 -45.7 and PTPN22 act conf -3.2.
`CCN1C(=O)C2C(c3cccc(F)c3)NC(CC)(C(=O)OC)C2C1=O` (centres undefined) gave Rev-RRE block -1.5, LYP act 41.5*, EphB4 antag -4.5, PTPN22 inh 2 -42.0 and PTPN22 act conf 7.3.
For CCOC(=O)Cc1csc(NC(=O)c2ccc(NC(C)=O)cc2)n1 the results were Rev-RRE block 3.5, LYP act 3.0, EphB4 antag 12.3 and PTPN22 inh 2 -3.3.
Screening COC(=O)c1ccc(NC(=S)NC2CCCCC2)cc1 returned Rev-RRE block -0.6, LYP act 37.5*, EphB4 antag 6.0, PTPN22 inh 2 -33.0 and PTPN22 act conf -0.9.
Cc1cc(N2CCN(C)CC2)n2cc(-c3ccc(F)cc3)nc2n1 was read as Rev-RRE block -4.7, LYP act 7.7, EphB4 antag -8.0 and PTPN22 inh 2 -5.1.
For Cc1cccc(CSc2ncc(CO)n2C)c1 the results were Rev-RRE block 6.0, LYP act 37.9*, EphB4 antag -6.9, PTPN22 inh 2 -41.3 and PTPN22 act conf -4.0.
For COc1cccc(SCc2noc(C(=O)NCC3CCCO3)c2C(=O)O)c1 (centres undefined) the results were Rev-RRE block -1.1, LYP act 54.2*, EphB4 antag 3.1, PTPN22 inh 2 -49.3 and PTPN22 act conf 2.0.
Cc1ccc(/C=c2\sc3nc(-c4ccccc4Br)nn3c2=O)o1 was read as Rev-RRE block 2.4, LYP act -0.9, EphB4 antag -10.8 and PTPN22 inh 2 4.2.
CCCc1nn(C)c2c1C(c1ccncc1)C(C#N)=C(N)O2 (centres undefined) was read as Rev-RRE block 3.4, LYP act 56.7*, EphB4 antag -7.0, PTPN22 inh 2 -57.0 and PTPN22 act conf -1.9.
For Cc1cc2n(n1)C(c1c[nH]c3ccccc13)Nc1ccccc1-2 (centres undefined) the results were Rev-RRE block 5.1, LYP act -1.0, EphB4 antag -5.2 and PTPN22 inh 2 -1.1.
Screening Cc1ccc(S(=O)(=O)N/N=C/c2ccc(OCC(=O)NC(C)C)cc2)cc1 returned Rev-RRE block 7.0, LYP act -3.4, EphB4 antag 0.4 and PTPN22 inh 2 5.5.
Screening Cc1ccn2c(C(=O)N/N=C\c3ccccc3[N+](=O)[O-])c(C)nc2c1 returned Rev-RRE block 6.1 and EphB4 antag 0.4.
Screening COc1ccccc1NC(=O)Cc1noc(CSc2nnc(C)s2)n1 returned Rev-RRE block 7.7, LYP act 45.6*, EphB4 antag -5.1, PTPN22 inh 2 -50.4 and PTPN22 act conf -2.3.

From PubChem BioAssay
